PABP FP inh: PABP poly(A) RNA binding inhibitors, primary screen, biochemical, fluorescence polarization, uHTS; inhibition, % at 35 µM; Polyadenylate-binding protein 1 (Homo sapiens), P11940; 1% of 290,000 active;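 further: calls also rest on retests at 20 µM and on dose response follow-up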
Target sequence (P11940 whole entry, looked up): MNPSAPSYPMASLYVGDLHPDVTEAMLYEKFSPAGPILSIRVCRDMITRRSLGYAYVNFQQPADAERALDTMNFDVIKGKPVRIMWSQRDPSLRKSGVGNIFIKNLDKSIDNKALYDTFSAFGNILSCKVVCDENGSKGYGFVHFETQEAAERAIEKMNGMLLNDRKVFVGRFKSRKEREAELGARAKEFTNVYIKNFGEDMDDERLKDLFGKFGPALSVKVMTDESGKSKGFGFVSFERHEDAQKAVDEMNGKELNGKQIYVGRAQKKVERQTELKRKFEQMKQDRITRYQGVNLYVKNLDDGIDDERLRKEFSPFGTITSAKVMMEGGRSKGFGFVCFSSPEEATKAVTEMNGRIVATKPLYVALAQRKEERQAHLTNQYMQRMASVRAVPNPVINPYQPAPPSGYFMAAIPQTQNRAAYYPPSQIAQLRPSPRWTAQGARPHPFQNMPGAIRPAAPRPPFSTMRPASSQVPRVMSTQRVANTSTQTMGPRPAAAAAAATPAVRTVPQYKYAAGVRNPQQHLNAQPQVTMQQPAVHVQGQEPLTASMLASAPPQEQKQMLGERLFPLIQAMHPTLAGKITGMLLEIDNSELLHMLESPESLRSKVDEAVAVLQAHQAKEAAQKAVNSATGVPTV
FID counter: compounds displacing fluorescent DNA intercalator, primary screen, artefact control for HCV NS3 helicase inhibitor project, biochemical, FID fluorescence; DNA fluorescent intercalator displacement; inhibition, % at 7.9 µM; 0.17% of 290,000 active; in the data active means inhibition above about 37%;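 further: higher means more ethidium bromide displaced from hairpin DNA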
eIF4H inh: human eIF4H binding inhibitors, primary screen, translation initiation inhibitor project, biochemical, uHTS, fluorescence polarization; eIF4H fluorescence polarization binding assay; inhibition, % at 35 µM; 0.94% of 290,000 active; AID 2012, 2009;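 further: calls also rest on retests at 20 µM and on dose response follow-up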
HCV NS3 hel inh: inhibitors of HCV NS3 helicase, primary screen, biochemical, Cy5 molecular beacon fluorescence; NS3 helicase DNA unwinding; 0.56% of 290,000 active; AID 1800, 2009; inhibition, % at 10.9 µM;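 active means inhibition above the mean of all tested compounds plus 3 SD, set per campaign, cut at about 35% in these data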
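Assay system: hepatitis C virus NS3 helicase domain fragment enzyme. Also added: annealed dual-labelled DNA beacon duplex, ATP-started. Timing: 1 h reaction at 25 °C, ATP-initiated. Technique: Cy5 fluorescence at 0 and 60 min, beacon hairpin quenching. Evaluation: % inhibition of unwinding. Replication: one well per compound.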
HCV core dimer: inhibitors of HCV core protein dimerization, primary screen, biochemical, TR-FRET, high-throughput | TR-FRET GST/Flag-core106 dimerization, 1536-well | 0.33% of 300,000 active | inhibition, % at 5 µM;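 active means inhibition above the mean of all tested compounds plus 3 SD, set per screening campaign, cut at about 45% in these data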
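Material: Tagged HCV core106 pair (GST and Flag) | Amount: GST-core106 13.5 nM, Flag-core106 17 nM | Medium: KF-containing HEPES buffer, pH 7.45, DTT, CHAPS, BSA | Reagent: Eu donor and XL665 acceptor anti-tag antibodies | Schedule: 4 h at 22.5 °C | Technique: Time-resolved FRET, ex 340 nm, em 617 and 671 nm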
MLLE-PAM2 inh: inhibitors of PABP1 MLLE–PAM2 peptide binding, primary screen, biochemical, fluorescence polarization, FITC-PAM2, GST-MLLE; Polyadenylate-binding protein 1 (Homo sapiens), P11940; 0.36% of 360,000 active; AID 588489, 2011; inhibition, % at 20 µM; in the data active means inhibition above about 35%, passing the limit was not always enough
Numbers stand for hits; i = inactive; ? = inconclusive; nt = not tested or not shown; + = active, no number. Sampled rows, rich in hits. Any-hit rate of the full collection: about 2%. Unless noted, how the calls were made is not given here.

SMILES	PABP FP inh	FID counter	eIF4H inh	HCV NS3 hel inh	HCV core dimer	MLLE-PAM2 inh
Cc1ccc(C(=O)OCC(=O)Nc2ccc3c(c2)OCO3)c(O)c1	nt	nt	nt	nt	nt	i
CC(C)OC(=O)c1sc2nc(-c3ccccc3)ccc2c1N	i	i	i	i	i	i
CN(NC(=O)c1ccco1)c1nc2ccccc2nc1C(F)(F)F	57	i	+	i	i	i
Cc1ccc(/C=C(\NC(=O)c2ccccc2)C(=O)OCc2ccccc2)cc1	i	i	i	i	i	i
N#Cc1cccn1-c1nccs1	i	i	i	i	i	i
Cc1cccc(C)c1NC(=O)CS(=O)CC(=O)NCCCc1ccccc1 (centres undefined)	61	i	92	i	i	i
COc1ccc(C2CC(c3cccs3)=Nc3ccccc3S2)cc1 (centres undefined)	i	i	i	i	i	51
CSC1=NCCN1C(=O)Cc1ccc(F)cc1	i	i	i	i	i	i
CN(c1ccccc1C(=O)Nc1ccccc1C(=O)NCc1ccco1)S(C)(=O)=O	i	i	i	i	i	i
O=C(C[C@H]1C[C@@H]2c3cc(NS(=O)(=O)c4ccccc4)ccc3O[C@@H]2[C@H](CO)O1)N1CCOCC1	nt	nt	nt	nt	nt	i
O=C(C=Cc1ccccc1O)c1ccccc1O	nt	nt	nt	nt	nt	i
CCN1CCN(Cc2ccc(NC(=O)c3ccc(C)c(NC(=O)c4cccc(-c5cn[nH]c(=O)c5)c4)c3)cc2C(F)(F)F)CC1	i	40.5	i	i	i	i
COc1cccc(C(c2nnnn2C(C)(C)C)N2CCN(C/C=C/c3ccccc3)CC2)c1OC (centres undefined)	nt	nt	nt	nt	nt	i
Nc1cc(N)c(OCC(F)(F)F)cc1OCC(F)(F)F	89.9	i	106.2	i	i	i
CCN(CC)S(=O)(=O)c1cccc(-c2cn3cc(C)ccc3n2)c1	i	i	57	i	i	i
COC(=O)c1ccccc1NC(=O)COC(=O)/C=C/c1ccco1	i	i	53	i	i	i
COC(=O)c1ccc(NC(=O)CCS(=O)(=O)c2ccc3c(c2)NC(=O)C(C)S3)cc1 (centres undefined)	i	i	i	i	i	i
O=C(NC(Cc1ccccc1)C(=O)O)/C(=C\c1ccc(Br)cc1)NC(=O)c1ccc(Br)o1 (centres undefined)	i	i	i	i	i	i
Cn1nc([N+](=O)[O-])c(C(C#N)c2nc3ccccc3n2C)c(Cl)c1=O (centres undefined)	i	i	?	i	i	65
O=C(NC(=S)NC1CCSC1=O)c1cccc([N+](=O)[O-])c1 (centres undefined)	i	i	i	i	i	42
O=C1COc2ccc(C(=O)COC(=O)c3ccc(Cl)cc3[N+](=O)[O-])cc2N1	nt	nt	nt	nt	i	i
Cc1sc(NC(=O)C2CSC3(C)CCC(=O)N23)nc1-c1ccccc1 (centres undefined)	nt	nt	nt	nt	i	i
Cc1ccc2c(CN3CCCCC3)cc(=O)oc2c1C	i	i	i	i	i	i
O=C(NCc1ccccc1F)c1ccc(S(=O)(=O)N2CCCC2)cc1	nt	nt	nt	nt	nt	i
COc1ccc(C(=O)CCN2CCCC(C)C2)cc1 (centres undefined)	i	i	i	i	i	41
SMILES	PABP FP inh	FID counter	eIF4H inh	HCV NS3 hel inh	HCV core dimer	MLLE-PAM2 inh
COc1ccc(CCC(=O)OC(C)C(=O)c2ccc(C)cc2)cc1 (centres undefined)	i	i	i	i	i	i
COc1ccccc1C1CC(c2cccs2)=Nc2ccccc2S1 (centres undefined)	i	i	i	i	i	46
Cc1ccc(C)c(CN2C(=O)C3CCCN3c3ccc(S(=O)(=O)N4CCOCC4)cc32)c1 (centres undefined)	?	i	?	i	51	nt
CC(=O)Nc1ccc(Nc2ccc3c4c(cc(=O)n3C)-c3ccccc3C(=O)c24)cc1	i	i	i	i	i	65
CCn1c(CNC(=O)c2cccc(C)c2)nnc1SCC(=O)NC1CCCC1	i	i	i	i	i	i
CCc1c(C(C)S(=O)(=O)c2ccccc2)[nH]c(=O)n1CC (centres undefined)	i	i	i	i	i	40
CN(C(=O)COc1cc(=O)n(C)c2ccccc12)c1ccc(Cl)cc1	i	i	i	i	i	i
O=C(CC[C@H]1O[C@@H](n2cnc3c(NC(=O)c4ccccc4)ncnc32)[C@H](O)[C@@H]1O)NCc1ccc(OC(F)(F)F)cc1	nt	nt	nt	nt	nt	i
S=C1NC2=C(CCC/C2=C\c2ccccc2)C(c2ccccc2)N1 (centres undefined)	i	i	i	i	i	i
N#C/C(=C(/O)c1ccc(-c2cccc([N+](=O)[O-])c2)o1)c1nc2ccccc2s1	+	i	69	i	nt	i
C#CCn1c(=NC(=O)c2sc3ccccc3c2Cl)sc2cc(S(N)(=O)=O)ccc21	i	i	i	i	66	i
CCOc1ccc(NC(=S)NC(=O)c2c(Cl)c(C)nn2C)c([N+](=O)[O-])c1	i	i	i	i	i	40
COC(=O)C(C)N1C(=O)S/C(=C/c2cc(C)n(-c3ccccn3)c2C)C1=O (centres undefined)	75	i	83	i	i	i
O=C(N/N=C/c1sc(=O)[nH]c1-[n+]1ccccc1)c1ccccc1[O-]	i	i	i	i	i	61
CCOC(=O)c1c2c3c(cccc3n(C)c1=O)C(=O)c1ccccc1-2	i	i	i	i	i	62
O=C(/C=C/[C@H]1O[C@@H](n2ccc(=O)[nH]c2=O)[C@H](O)[C@@H]1O)NCc1cccnc1	nt	nt	nt	nt	nt	i
CCOc1ccc(-n2cc(C(=O)Nc3cccc(Cl)c3)c3cc(OC)c(OC)cc3c2=O)cc1	i	i	i	i	47.8	i
Cc1ccccc1NCc1nc2ccccc2n1C	i	i	i	i	i	i
Cc1sc(NC(=O)CCCC(=O)O)c(C(N)=O)c1-c1ccccc1	i	i	i	i	i	35
CC(NC(=O)Cn1cnc2c1c(=O)n(C)c(=O)n2C)c1ccccc1 (centres undefined)	51	i	i	i	i	i
COCc1ccc(CN2CCCCC2C(=O)Nc2ccc(Oc3ccccc3)nc2)o1 (centres undefined)	i	i	i	i	i	i
CCOc1ccc(C(=O)NC(C(=O)NCC(c2cccs2)N(C)C)C(C)C)cc1 (centres undefined)	nt	nt	nt	nt	nt	i
Nc1ccccc1SC1CC(=O)N(c2ccc3c(c2)OCO3)C1=O (centres undefined)	i	i	i	i	i	i
Cc1ccc(-n2cccc2/C=C2/NC(=O)N(CC(=O)Nc3cccc(C)c3)C2=O)cc1	i	i	i	i	i	i
COC(=O)C1CCN(C2CN(Cc3ccc([N+](=O)[O-])cc3)S(=O)(=O)C2)CC1 (centres undefined)	nt	nt	nt	nt	nt	i
SMILES	PABP FP inh	FID counter	eIF4H inh	HCV NS3 hel inh	HCV core dimer	MLLE-PAM2 inh
Cc1ccc(-c2nc(NCCN(C)C)c3ccccc3n2)cc1	i	71	i	i	i	i
C(=C\c1ccco1)/C=N/n1cnnc1	71.8	i	92.7	i	i	i
CN1c2cccc3cccc(c23)N(C)C1(C)C	55	i	73	i	i	i
O=C(NC(=O)c1c(F)cccc1F)Nc1cccc(Oc2ncc(Cl)cn2)c1	nt	nt	nt	nt	nt	i
COc1cccc(NC(=S)Nc2cc(C)cc(C)n2)c1	i	i	i	i	86	45
CN(C(=O)c1cccc(NC(=O)Cc2ccc(NC(=O)C3CCCN(C(=O)C4CCC4)C3)cc2)c1)C1CCCCC1 (centres undefined)	nt	nt	nt	nt	nt	i
Cc1ccccc1NC(=O)CCS(=O)(=O)c1ccc(Br)s1	i	i	58	i	i	i

From PubChem
